Test results reported in ChEMBL document CHEMBL5500359, “Identification of a new bisindolinone arresting IGROV1 cells proliferation” (Eur J Med Chem, 2024).

Tests used:
[1] = Cytotoxicity against human Leukemia cancer cells incubated for 48 hrs by SRB assay; format: functional; settings: Leukemia cell, read-out: LC50 (the source's name)
How it was run: (§1)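 NCI DTP five-concentration screen. Cells were seeded at 5 × 10³–4 × 10⁴ cells/well, depending on the line. Compounds were diluted in fresh medium and added at scalar concentrations over 0–1000 µM or 0–100 µM. After 48 h the cells were fixed in situ, stained with sulforhodamine B, and optical density was read. GI50, TGI and LC50 were derived by NCI procedures, and the panel mean is the mean graph midpoint.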

Colon carcinoma cell [2] = test: Cytostatic activity against human Colon carcinoma cells incubated for 48 hrs by SRB assay; format: functional
How it was run: (§2)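 NCI-60 five-concentration screen: lines seeded 5×10^3–4×10^4 cells/well depending on line; compound diluted in fresh medium at scalar concentrations 0–100 or 0–1000 μM; 48 h exposure, in situ fixation, sulforhodamine B protein staining, optical density read; GI50, TGI and LC50 per NCI procedures; panel mean = mean graph midpoint.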

CNS carcinoma cell [3] = test: Cell growth inhibition of human CNS carcinoma cells incubated for 48 hrs by SRB assay; format: functional; how it was run: as §2
[4] = Cell growth inhibition of human Leukemia cancer cells incubated for 48 hrs by SRB assay; format: functional; how it was run: as §2
Ovarian cancer cell line [5] = test: Cytostatic activity against human Ovarian cancer cells incubated for 48 hrs by SRB assay; format: functional; how it was run: as §2
Breast cancer cell line [6] = test: Cytotoxicity against human Breast cancer cells incubated for 48 hrs by SRB assay; format: functional; how it was run: as §2
Prostatic carcinoma cell = test: Cell growth inhibition of human Prostate carcinoma cells incubated for 48 hrs by SRB assay; format: functional; how it was run: as §2
Colon carcinoma cell [7] = test: Cytotoxicity against human Colon carcinoma cells incubated for 48 hrs by SRB assay; format: functional; how it was run: as §2
Melanoma cell line [8] = test: Cell growth inhibition of human Melanoma cells incubated for 48 hrs by SRB assay; format: functional; how it was run: as §2
Renal cancer cell line [9] = test: Cytostatic activity against human Renal cancer cells incubated for 48 hrs by SRB assay; format: functional; how it was run: as §2
[10] = system: Panel NCI-60 (60 carcinoma cell lines); test: Cytostatic activity against human Panel NCI-60 (60 carcinoma cell lines) incubated for 48 hrs by SRB assay; format: functional; how it was run: as §2
[11] = system: Panel NCI-60 (60 carcinoma cell lines); test: Cell growth inhibition of human Panel NCI-60 (60 carcinoma cell lines) incubated for 48 hrs by SRB assay; format: functional; how it was run: as §2
Breast cancer cell line [12] = test: Cell growth inhibition of human Breast cancer cells incubated for 48 hrs by SRB assay; format: functional; settings: read-out: LC50 (the source's name); how it was run: as §1
Breast cancer cell line [13] = test: Cytostatic activity against human Breast cancer cells incubated for 48 hrs by SRB assay; format: functional; how it was run: as §2
[14] = Cytostatic activity against human Leukemia cancer cells incubated for 48 hrs by SRB assay; format: functional, Leukemia cell; how it was run: as §2
Melanoma cell line [15] = test: […] against human Melanoma cells incubated for 48 hrs by SRB assay; format: functional; settings: read-out: LC50 (the source's name); how it was run: as §1
NSCLC = test: Cell growth inhibition of human NSCLC cells incubated for 48 hrs by SRB assay; format: functional; how it was run: as §2
CNS carcinoma cell [16] = test: Cytostatic activity against human CNS carcinoma cells incubated for 48 hrs by SRB assay; format: functional; how it was run: as §2
Renal cancer cell line [17] = test: Cell growth inhibition of human Renal cancer cells incubated for 48 hrs by SRB assay; format: functional; how it was run: as §2
Ovarian cancer cell line [18] = test: Cytotoxicity against human Ovarian cancer cells incubated for 48 hrs by SRB assay; format: functional; how it was run: as §2

Row | SMILES | CC50 [1] [µM] | TGI (Colon carcinoma cell [2]) [µM] | GI50 (CNS carcinoma cell [3]) [µM] | GI50 [4] [µM] | TGI (Ovarian cancer cell line [5]) [µM] | GI (Breast cancer cell line [6]) [µM] | GI (Prostatic carcinoma cell) [µM] | GI (Colon carcinoma cell [7]) [µM] | GI (Melanoma cell line [8]) [µM] | GI (Renal cancer cell line [9]) [µM] | GI [10] [µM] | GI50 [11] [µM] | CC50 (Breast cancer cell line [12]) [µM] | TGI (Breast cancer cell line [13]) [µM] | GI [14] [µM] | CC50 (Melanoma cell line [15]) [µM] | GI (NSCLC) [µM] | GI (CNS carcinoma cell [16]) [µM] | GI50 (Renal cancer cell line [17]) [µM] | GI (Ovarian cancer cell line [18]) [µM]
1 | O=C1Nc2cc(Cl)ccc2/C1=C\c1cccc(/C=C2/C(=O)Nc3cc(Cl)ccc32)c1 | 100 | 4.68 | 2.29 | 2.4 | 8.91 | 37.15 | 2.14 | 11.22 | 2.19 | 8.51 | 7.59 | 2.57 | 2.45 | 6.92 | 11.22 | 5.25 | 3.39 | 5.89 | 3.09 | 44.67
2 | O=C1Nc2cccc(F)c2/C1=C\c1cccc(/C=C2/C(=O)Nc3cccc(F)c32)c1 | 100 | 3.31 | 1.82 | 1.23 | 7.59 | 16.98 | 2.14 | 6.76 | 1.7 | 4.17 | 5.13 | 1.91 | 2 | 6.17 | 6.92 | 3.72 | 2.4 | 4.27 | 1.86 | 33.88
3 | COc1ccc2c(c1)/C(=C\c1cc(C(C)(C)C)cc(/C=C3/C(=O)N(C)c4ccc(OC)cc43)c1O)C(=O)N2C | 100 | 4.79 | 1.91 | 2.82 | 7.24 | 36.31 | 3.09 | 16.98 | 1.86 | 8.32 | 6.61 | 2.24 | 2.24 | 6.17 | 20.42 | 3.98 | 2.34 | 4.9 | 2.51 | 28.18
4 | COc1ccc2c(c1)/C(=C\c1ccc3ccc4ccc(/C=C5/C(=O)N(C)c6ccc(OC)cc65)nc4c3n1)C(=O)N2C |  | 6.31 | 3.16 | 3.16 | 28.2 | 64.57 | 2.57 | 13.49 | 2.14 | 5.89 | 12.88 | 2.63 | 3.09 | 18.6 | 56.23 | 4.79 | 2.57 | 17.78 | 2.34 | 89.13
5 | COc1cc2c(/C=C3/C(=O)N(C)c4cc5c(cc43)/C(=C\c3c(Cl)[nH]c4cc(C)c(OC)cc34)C(=O)N5C)c(Cl)[nH]c2cc1C | 42.7 | 4.17 | 1.82 | 1.2 | 10.7 | 33.11 | 1.82 | 9.77 | 2.34 | 7.24 | 7.59 | 2.04 | 24.6 | 10 | 5.37 | 6.46 | 2.19 | 7.76 | 1.95 | 45.71
